Assay [1] concerns the target T1, Sodium-dependent dopamine transporter (Homo sapiens, UniProt Q01959). Kind of assay: Affinity was evaluated using [3H]WIN-35428 (radioligand) on Cloned human Dopamine transporter expressed in HEK cells. The format is cell-based, HEK293.
For assay [2], the target named is Sodium-dependent serotonin transporter (Homo sapiens, UniProt P31645). Kind of assay: Affinity was evaluated using [3H]citalopram (radioligand) on human serotonin transporter expressed in HEK cells. Format: cell-based, HEK293.
Sodium-dependent serotonin transporter (Homo sapiens, UniProt P31645), sequence (P31645 whole entry): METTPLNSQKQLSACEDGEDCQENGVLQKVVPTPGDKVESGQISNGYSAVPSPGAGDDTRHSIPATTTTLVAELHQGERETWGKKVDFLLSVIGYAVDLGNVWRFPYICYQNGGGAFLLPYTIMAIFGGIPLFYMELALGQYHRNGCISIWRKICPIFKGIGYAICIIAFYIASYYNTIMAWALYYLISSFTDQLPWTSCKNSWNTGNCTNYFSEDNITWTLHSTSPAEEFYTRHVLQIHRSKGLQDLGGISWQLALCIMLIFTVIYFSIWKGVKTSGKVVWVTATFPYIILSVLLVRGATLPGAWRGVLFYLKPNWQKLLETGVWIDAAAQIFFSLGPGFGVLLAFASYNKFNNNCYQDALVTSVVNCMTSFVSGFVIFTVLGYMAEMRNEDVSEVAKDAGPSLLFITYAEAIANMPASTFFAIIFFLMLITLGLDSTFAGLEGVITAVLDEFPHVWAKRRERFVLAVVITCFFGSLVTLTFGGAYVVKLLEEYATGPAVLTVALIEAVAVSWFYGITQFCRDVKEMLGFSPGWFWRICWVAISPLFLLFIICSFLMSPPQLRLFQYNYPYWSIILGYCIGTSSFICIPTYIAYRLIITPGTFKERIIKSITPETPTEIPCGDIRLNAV
In assay [3] the target is T1, Sodium-dependent dopamine transporter. Nature of the assay: Affinity was evaluated using [3H]DA (radioligand) on Cloned human Dopamine transporter expressed in HEK cells. Format: cell-based, HEK293. The method, boiled down: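 HEK-293 cells stably expressing cloned hDAT, suspended intact; preincubated with inhibitor 15 min at room temperature in pH 7.4 Na phosphate/NaCl/KCl/MgSO4/glucose/CaCl2 buffer with 0.1 mM tropolone, then [3H]dopamine added for 8 min more; ended with ice-cold buffer. Compounds from DMSO stocks, 0.5% final DMSO, at least five concentrations.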

The target of assay [4] is Sodium-dependent dopamine transporter (Rattus norvegicus, UniProt P23977). Nature of the assay: IC50 value was evaluated using [3H]WIN-35428 (radioligand) on Dopamine transporter in rat striatum. The format is tissue-based.
Sodium-dependent dopamine transporter (Rattus norvegicus, UniProt P23977), sequence (P23977 whole entry): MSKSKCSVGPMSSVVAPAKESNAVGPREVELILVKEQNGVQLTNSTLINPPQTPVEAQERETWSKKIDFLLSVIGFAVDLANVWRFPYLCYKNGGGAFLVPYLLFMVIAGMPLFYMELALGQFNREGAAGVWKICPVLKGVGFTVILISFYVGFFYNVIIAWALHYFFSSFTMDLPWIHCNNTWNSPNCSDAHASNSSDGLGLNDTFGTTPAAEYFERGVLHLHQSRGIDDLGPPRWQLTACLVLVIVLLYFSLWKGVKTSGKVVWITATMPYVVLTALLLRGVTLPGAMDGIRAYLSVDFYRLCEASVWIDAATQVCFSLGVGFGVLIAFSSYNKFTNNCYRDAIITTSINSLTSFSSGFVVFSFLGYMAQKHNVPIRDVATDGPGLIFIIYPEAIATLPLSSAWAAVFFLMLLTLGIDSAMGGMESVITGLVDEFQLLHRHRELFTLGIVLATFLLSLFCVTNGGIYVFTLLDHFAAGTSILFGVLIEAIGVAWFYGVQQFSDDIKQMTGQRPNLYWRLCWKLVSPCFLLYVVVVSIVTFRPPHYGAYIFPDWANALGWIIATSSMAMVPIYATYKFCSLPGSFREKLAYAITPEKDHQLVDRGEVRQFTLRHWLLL
Assay [5] deals with Sodium-dependent serotonin transporter (Rattus norvegicus, UniProt P31652). Kind of assay: IC50 value was evaluated using [3H]citalopram (radioligand) on serotonin transporter in rat striatum. Format: tissue-based.
Sodium-dependent serotonin transporter (Rattus norvegicus, UniProt P31652), sequence (P31652 whole entry): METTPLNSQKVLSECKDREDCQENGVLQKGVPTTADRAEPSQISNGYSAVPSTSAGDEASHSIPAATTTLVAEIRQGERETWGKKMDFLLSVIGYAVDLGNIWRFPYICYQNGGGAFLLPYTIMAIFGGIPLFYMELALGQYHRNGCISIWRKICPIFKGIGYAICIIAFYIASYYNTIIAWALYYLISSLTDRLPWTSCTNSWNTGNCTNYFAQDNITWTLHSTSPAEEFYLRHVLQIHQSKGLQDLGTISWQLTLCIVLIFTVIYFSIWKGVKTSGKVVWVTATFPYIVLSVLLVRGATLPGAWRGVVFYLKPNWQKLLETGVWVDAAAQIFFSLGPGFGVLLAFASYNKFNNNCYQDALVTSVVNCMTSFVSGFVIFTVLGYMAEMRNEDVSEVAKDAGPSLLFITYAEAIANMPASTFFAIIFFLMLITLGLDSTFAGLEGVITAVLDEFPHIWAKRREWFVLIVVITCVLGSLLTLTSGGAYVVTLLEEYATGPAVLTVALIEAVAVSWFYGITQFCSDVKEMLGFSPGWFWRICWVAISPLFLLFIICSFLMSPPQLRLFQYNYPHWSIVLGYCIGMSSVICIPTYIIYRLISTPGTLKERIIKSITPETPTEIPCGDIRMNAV

T1 sequence (Q01959 whole entry): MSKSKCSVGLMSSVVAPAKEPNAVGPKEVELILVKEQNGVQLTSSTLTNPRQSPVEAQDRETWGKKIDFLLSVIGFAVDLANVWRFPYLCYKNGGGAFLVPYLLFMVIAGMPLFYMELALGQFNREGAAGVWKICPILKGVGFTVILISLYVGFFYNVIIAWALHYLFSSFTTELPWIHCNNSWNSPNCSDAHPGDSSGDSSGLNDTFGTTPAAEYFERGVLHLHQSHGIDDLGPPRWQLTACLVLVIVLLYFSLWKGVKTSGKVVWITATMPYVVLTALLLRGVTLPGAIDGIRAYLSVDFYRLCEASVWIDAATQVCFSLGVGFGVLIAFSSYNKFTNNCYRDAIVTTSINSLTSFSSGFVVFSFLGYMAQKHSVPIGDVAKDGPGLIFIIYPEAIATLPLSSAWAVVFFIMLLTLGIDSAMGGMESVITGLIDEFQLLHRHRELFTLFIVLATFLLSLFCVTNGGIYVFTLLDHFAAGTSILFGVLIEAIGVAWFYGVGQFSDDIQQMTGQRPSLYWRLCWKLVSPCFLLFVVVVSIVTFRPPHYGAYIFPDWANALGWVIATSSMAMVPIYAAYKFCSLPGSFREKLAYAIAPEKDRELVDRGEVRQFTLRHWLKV

Broadly, the IC50 is the midpoint of a concentration-inhibition curve. Low readings indicate higher potency, high ones lower potency. For the compound `O=C(CC1CCN(Cc2ccc(F)cc2)CC1)NC(c1ccccc1)c1ccccc1`, the values for the IC50 in assay [1] and in assay [2] were 3210 nM and 49.2 µM, respectively.
On to `Fc1ccc(C(NCCC2CCN(Cc3ccccc3)CC2)c2ccc(F)cc2)cc1`, for which the IC50 in assay [1] is 33 nM; in assay [3], 58 nM; in assay [2] it was 10.7 µM.
Turning to `Fc1ccc(C(OCCC2CCN(Cc3ccccc3)CC2)c2ccc(F)cc2)cc1`, the half-maximal inhibitory concentration (IC50) in assay [1] worked out at 35 nM.
Consider `Fc1ccc(CN2CCC(CCNC(c3ccccc3)c3ccccc3)CC2)cc1`, for which the concentration for half-maximal inhibition (IC50) in assay [1] was 30 nM; in assay [4], 9.4 nM; in assay [3], 32 nM; in assay [2], 5.85 µM; in assay [5] it was 585 nM.
In turn, `Fc1ccc(CN2CCC(CCOC(c3ccccc3)c3ccccc3)CC2)cc1` showed a concentration for half-maximal inhibition (IC50) in assay [1] of 37.6 nM.

Source of the values: ChEMBL document CHEMBL1131067, “Tolerance in the replacement of the benzhydrylic O atom in 4-[2-(diphenylmethoxy)ethyl]-1-benzylpiperidine derivatives by an N atom: development of new-generation potent and selective N-analogue molecules for the dopamine transporter” (J Med Chem, 1998).
